HCT116 bCat-KO – primary screen for growth suppressors in beta-catenin knockout HCT116 cells (colon tumor, human); HCT116 beta-catenin knockout viability, CellTiter-Glo, 60 h; stronger effect = lower value; viability, % at 10 µM; 140,000 compounds, 1.5% hits; AID 818, 2007;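 active = viability at or under a set limit, the compound median less 4 SD, cut at about 6% in these data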;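 also: 0% = Hyamine 1622 control at 20 µM and 100% = untreated cell control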
L major viab – Leishmania major promastigote growth inhibition, primary screen | Leishmania major promastigotes, resazurin fluorescence viability | inhibition, % at 10 µM | 200,000 compounds, 9% hits | AID 1063, 2008; in the data active = inhibition above about 50%;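 also: promastigotes grown with compound for 44 hours at 28 °C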
PTEN del growth – growth suppression of PTEN-null HCT116, primary screen, cell-based, CellTiter-Glo. HCT116 PTEN-null viability, 60 h; stronger effect = lower value. 140,000 compounds, 1.2% hits. viability, % at 10 µM;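 active = viability at or below a set limit, 4 SD under the median of all tested compounds, cut at about 3.7% in these data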;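 also: PTEN knockout HCT116 line with beta catenin targeted HCT116 as companion control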
PMI act satM6P – human PMI activators, high substrate, primary screen, biochemical, fluorescence intensity, near-saturating mannose 6-phosphate. activation factor at 20 µM. 190,000 compounds, 0.34% hits. coupled PMI enzyme assay, resazurin fluorescence, 20 min; stronger effect = higher value; 1 = untreated enzyme, 0 = substrate-free blank. AID 1216, 2008. Mannose-6-phosphate isomerase (Homo sapiens), P34949;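 active = activation factor of 2 or more at 20 µM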
Target sequence (P34949 whole entry, looked up): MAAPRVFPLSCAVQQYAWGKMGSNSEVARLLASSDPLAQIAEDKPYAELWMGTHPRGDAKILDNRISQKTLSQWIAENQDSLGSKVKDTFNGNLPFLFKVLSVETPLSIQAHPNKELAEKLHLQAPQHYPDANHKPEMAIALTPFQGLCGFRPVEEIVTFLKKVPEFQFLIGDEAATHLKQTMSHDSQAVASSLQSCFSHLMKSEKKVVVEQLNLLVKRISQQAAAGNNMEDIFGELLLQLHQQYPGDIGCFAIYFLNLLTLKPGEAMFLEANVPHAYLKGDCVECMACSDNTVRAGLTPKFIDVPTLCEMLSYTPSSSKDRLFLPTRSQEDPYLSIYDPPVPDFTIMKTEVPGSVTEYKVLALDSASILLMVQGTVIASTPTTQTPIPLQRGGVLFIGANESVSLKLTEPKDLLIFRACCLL
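Test system: human phosphomannose isomerase with PGI, G6PDH, diaphorase coupling enzymes / Doses: 20 µM compound, 1% DMSO / Times: enzyme reaction with compound 20 min at room temperature / Measured by: Diaphorase-driven resazurin-to-resorufin fluorescence, excitation 544, emission 590 nm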
PMI activator – activators of human PMI, primary screen, biochemical, fluorescence intensity, near-Km mannose 6-phosphate; Mannose-6-phosphate isomerase (Homo sapiens), P34949; AID 1214, 2008; purified human PMI, coupled resazurin fluorescence, 20 min; stronger effect = higher value; 1 = vehicle control, 0 substrate-free wells; 190,000 compounds, 0.005% hits; activation factor at 20 µM;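 active = activation factor of 2 or more at 20 µM, relative to plate controls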
An asterisk follows results filed as active; nt = no result shown. Rows were chosen to be rich in hits. Some 9.6% of all compounds tested hit in one or more screens of this group.

SMILES | HCT116 bCat-KO | L major viab | PTEN del growth | PMI act satM6P | PMI activator
COc1ccc(-c2noc(CSc3nc4ccccc4c(=O)n3-c3ccccc3)n2)cc1OC | 78 | 24 | 81 | 0.9 | 0.9
CCOC(=O)c1[nH]c2ccc(F)cc2c1NC(=O)CN1CCN(C/C=C/c2ccccc2)CC1 | 56 | 99* | 48 | 0.9 | 0.9
COc1ccc(C(=O)c2sc(NC(C)C)nc2N)cc1OC | 70 | 15 | 59 | 1.1 | 1.1
Cn1c(Oc2ccccc2NCc2cc(Br)ccc2O)cc(=O)n(C)c1=O | 89 | 99* | 93 | 0.9 | 0.9
CC(=O)NC(=S)NNC(=O)COc1ccc(Br)cc1 | nt | 87* | nt | 0.7 | 0.5
Cc1nnc(SCc2cccs2)[nH]c1=O | 91 | 8 | 97 | 1 | 1
CC1CCN(CC(O)COCCC23CC4CC(CC(C4)C2)C3)CC1 (stereo unspecified) | 35 | 95* | 39 | 1 | 1.1
CC(=O)Nc1ccccc1C(=O)C(=O)Nc1ccc(Cl)cc1 | nt | 2 | nt | 1 | 1
CSc1cccc(NC(=O)CSc2ccc(C)cc2)c1 | 100 | -2 | 110 | 1 | 1
Clc1cccc(Nc2ncnc3ccc(Br)cc23)c1 | 16 | 40 | 7 | 1.1 | 1
CCOC(=O)c1cnc2ccc(OCC)cc2c1NCc1ccccc1OC | 22 | 97* | 36 | 0.6 | 0.7
COc1ccc(C2C(C#N)=C(SC)NC3=C2C(=O)CC(C)(C)C3)cc1 (stereo unspecified) | 83 | 0 | 86 | 0.9 | 0.9
Brc1ccc2[nH]c3c(N4CCc5ccccc5C4)ncnc3c2c1 | 22 | 48 | 18 | 0.9 | 0.9
Cc1sc2ncnc(NCCCn3ccnc3)c2c1C | 104 | 55* | 101 | 1 | 0.9
COc1ccc(C(O)(CCc2ccccc2)CCN2CCCCC2)cc1 (stereo unspecified) | nt | 16 | nt | 1 | 1
CC1CC(C)(C)N(C(=O)CSc2ccc(-c3ccc(F)cc3)nn2)c2ccccc21 (stereo unspecified) | 4.9* | 7 | 4 | 0.9 | 0.8
CCN(CC)c1ccc(NC(=O)COc2ccccc2C#N)cc1S(=O)(=O)Nc1ccc(OC)cc1 | 88 | 99* | 82 | 1 | 1
COc1ccc(O)c(C(=O)/C=C/c2cc3ccccc3o2)c1 | nt | 4 | nt | nt | nt
COC(=O)C(NNc1ccc(F)cc1)(NC(=O)c1ccccc1)C(F)(F)F (stereo unspecified) | 89 | 4 | 89 | 2.9* | 1.7
Cc1ccccc1N(CC(=O)N/N=C/c1ccc(F)cc1)C(=O)c1ccccc1 | 85 | 99* | 87 | 0.9 | 0.9
Cc1[nH]n(-c2ccccc2)c(=O)c1/C=N\NC(=O)C1COc2ccccc2O1 (stereo unspecified) | 69 | -4 | 61 | 1.2 | 1
O=C1c2ccccc2C(=O)N1/N=C/c1ccc(O)c(O)c1 | 92 | -5 | 90 | 0.9 | 0.6
COc1ccc(C(=O)O/N=C/c2c(C(F)(F)F)nn(C)c2SCc2ccccc2Cl)cc1 | 4.2* | 0 | 13 | 1 | 1
COc1cccc(OCC(=O)NNC(=S)Nc2ccc(Cl)cc2Cl)c1 | nt | -9 | nt | 1 | 0.8
C=CCn1c(SCC(=O)NCc2ccccc2)nnc1C1CCCCC1 | 90 | 78* | 92 | 1 | 1
SMILES | HCT116 bCat-KO | L major viab | PTEN del growth | PMI act satM6P | PMI activator
COc1ccc(NS(=O)(=O)c2cc(NC(=O)c3ccco3)ccc2N2CCCC2)cc1 | 26 | 82* | 27 | 0.9 | 0.8
CCOC(=O)C1CCN(C(=O)/C=C/c2cccs2)CC1 | nt | -2 | nt | 1 | 1
COC(=O)[C@@]1(Cc2ccc(OC)cc2)[C@H]2c3cc(C(=O)N(C)C)n(CCc4ccc(OC)c(Br)c4)c3C[C@H]2CN1C(=O)c1ccccc1 | 31 | 62* | 24 | 0.9 | 0.9
CCOC(=O)c1c(-c2ccccc2)oc2ccc(O)c(CN3CCN(C)CC3)c12 | 7 | 89* | 9 | 1.3 | 1.3
Cc1ccc(S(=O)(=O)n2cnc3cc([N+](=O)[O-])ccc32)cc1C | 90 | -3 | 99 | 1.1 | 1.1
Cc1nc(N/C(N)=N/S(=O)(=O)c2ccc([N+](=O)[O-])cc2)nc2ccccc12 | 84 | 54* | 82 | 0.9 | 0.9
CCn1c(COc2ccccc2)nnc1SCC(=O)c1cccc([N+](=O)[O-])c1 | 73 | 91* | 74 | 1 | 1
O=C(CCN1CCC(c2ccccc2)C1)c1cccs1 (stereo unspecified) | 16 | 72* | 2.8* | 1.3 | 1.2
O=C(Nc1nc(-c2ccccc2)cs1)C1c2ccccc2Oc2ccccc21 | 68 | 2 | 76 | 0.8 | 0.8
COc1cccc(/C=C/C(=C2\C(=O)N(c3ccccc3)N=C2C)c2ccc(Br)cc2)c1OC | nt | 99* | nt | nt | nt
COc1cc2c(cc1OC)C1(CCCC1)C(N)=C2C#N | 89 | 100* | 84 | 0.6 | 0.9
O=C1CC(Nc2ccccc2)C(=O)N1c1ccc(N2CCOCC2)cc1 (stereo unspecified) | 110 | -6 | 97 | 1 | 1
Cc1cccc(/C=N\NC(=O)c2sccc2-n2cccc2)c1 | 89 | 6 | 82 | 0.9 | 0.9
CCCCNC(=O)C1CCC(CNc2nc(=S)[nH]c3ccccc23)CC1 (stereo unspecified) | nt | 5 | nt | 1.1 | 1.1
COc1ccc2nc(NC(=O)C(NS(=O)(=O)c3cccs3)C(C)C)sc2c1 (stereo unspecified) | 91 | 89* | 93 | 0.9 | 0.8
Oc1cccc(-c2nc3ccc4ccccc4c3c3c2CCC3)c1 | 69 | 44 | 61 | 0.9 | 0.8
Cc1sc(NC(=O)Cc2ccc3c(c2)OCO3)nc1-c1ccc2c(c1)CCN2C(=O)c1ccccc1F | 58 | 99* | 73 | 0.8 | 0.8
O=C1[C@@H]2Cc3c([nH]c4ccccc34)[C@@H](c3ccccc3)N2C(=O)[C@@H]2Cc3c([nH]c4ccccc34)[C@@H](c3ccccc3)N12 | 1.4* | 76* | 1.5* | 1.1 | 1.2
O=C(N/C(=C/C=C\c1ccccc1)C(=O)N1CCOCC1)c1ccc(Br)cc1 | nt | -8 | nt | 1.1 | 1
Cc1nn(Cc2ccc(F)cc2)c(C)c1NC(=O)c1cnn2c1NC(c1ccccc1)CC2C(F)(F)F (stereo unspecified) | 22 | 73* | 12 | 0.9 | 0.9
CC(C)Oc1ccc2ccccc2c1C=O | 94 | 0 | 101 | 0.7 | 0.8
O=C1C2=C(CCCC2)C(=O)N1c1cccc(OCCBr)c1 | 92 | -6 | 102 | 0.7 | 0.7
CC(C)CN1CCC(C(=O)N2CCN(c3ccccc3F)CC2)CC1 | 92 | 82* | 100 | 1.1 | 1.1
C=CCn1c(SCC(=O)Nc2ccc3c(c2)OCO3)nnc1-c1ccccc1OC | 14 | -3 | 10 | 1 | 1
O=C1N(CCCN2C(=O)C3(OCCO3)c3ccccc32)c2ccccc2C12OCCO2 | 96 | 11 | 104 | 1 | 1
CCOC(=O)C(=O)NNc1ccccc1C | 99 | 72* | 101 | 2.2* | 1.5
